Screens deposited in PubChem by Broad Institute.
In the library only some 2.6% were active in any assay of this set; here they are far more common.
rRNA inh HTS – reduced GFP signal of wild-type E. coli, primary screen, bacterial rRNA inhibitor project, GFP/RFP fluorescence, OD600, single point. 1.6% of 350,000 active. E. coli WT GFP vs humanized-ribosome RFP mutants, 24 h; active compounds read low; DMSO median 0, no signal -100. GFP signal change (wild-type ribosome), % (test concentration not listed). AID 720706, 2013;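 active means significant combined selectivity score with lowered wild-type GFP, culture density cut under 30%, mutant RFP and density less affected; inactive means any of these conditions unmet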
HIV Env fusion – inhibitors of HIV-1 Env-driven cell-cell fusion, primary screen, HeLa-JRFL effector, CEM21 target cells, luciferase; inhibition, % at 12.3 µM; AID 651610, 2012; 1.1% of 360,000 active;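 active means mean replicate inhibition score of at least 50 and every replicate individually at or above 50; inconclusive means only one of the two criteria met; inactive means mean below 50 and not all replicates reaching 50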;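 further: 0% = plate neutral controls and 100% = maraviroc near 300 nM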
miR-122 sensor – miR-122 Renilla sensor signal increase in Huh7, primary screen, miR-122 inhibitor project, cell-based, single point, plate reader; Huh7 miR-122 Renilla luciferase sensor, 48 h; neutral wells = 0, positive control = 100; activation (reporter increase), % at 12.5 µM; 0.3% of 340,000 active; AID 602342, 2012;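 active means mean replicate activation score at least 90 and every replicate individually at or above 90; inconclusive means only one of the two criteria met; inactive means neither criterion met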;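 further: higher luciferase means less miR-122 activity so hits act as miR-122 inhibitors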
Vif inh – HIV Vif self-association inhibitors, primary screen, imaging, HEK293T, single point; AID 602346, 2012; HEK293T cells, Vif self-association by quenched fluorescence, 24 h; inhibition, % at 7.49 µM; 0.35% of 340,000 active; in the data active means inhibition above about 50%, passing the limit was not always enough; inconclusive means no clear call, values can overlap the other calls; inactive means below about 31%
S100A4 MyoIIA – inhibitors of S100A4-myosin IIA peptide binding, primary screen, biochemical, fluorescence polarization, TAMRA-MyoIIA peptide. Protein S100-A4 (Homo sapiens), P26447. 0.14% of 360,000 active. inhibition, % at 10.7 µM;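 active means mean inhibition of at least 70% across replicates, with every replicate also reaching that level; inconclusive means mean inhibition reaches 70% but some replicates fall short; inactive means mean inhibition below 70%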
Target sequence (P26447 whole entry, looked up): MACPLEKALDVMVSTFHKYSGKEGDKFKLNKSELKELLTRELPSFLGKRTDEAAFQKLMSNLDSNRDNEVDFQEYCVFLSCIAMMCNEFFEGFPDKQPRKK
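Assay system: human S100A4 monomer with TAMRA-labelled myosin IIA peptide / Buffer or medium: Calcium-containing HEPES buffer, pH 7.2 / Reagent: TAMRA-labelled myosin IIA heavy-chain peptide probe, 5 nM / Compound: one dose per compound / Timing: polarization read 5 min after assay mix addition, stable 5–60 min / Benchmarks: neutral control DMSO, positive control TFP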
FN deposition inh – inhibitors of fibronectin matrix deposition, primary screen, AH1F cells, Alexa488-fibronectin fluorescence, plate reader. inhibition, % at 12.6 µM. AH1F fibroblasts, overnight. 0.086% of 350,000 active;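 active means mean inhibition across replicates of 30% or more, regardless of how many single replicates reach that level; inconclusive means mean under 30% yet at least half of replicates reach 30%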;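 further: positive control wells lacked labelled fibronectin entirely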
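Assay system: AH1F fibroblasts assembling fluorescent fibronectin matrix; Amount: 10000 AH1F cells per well; Buffer or medium: DMEM, 2% serum; Probe or stimulus: Alexa488-fibronectin, 24 nM final in well; Doses: single compound dose, delivered by pin transfer; Incubation: 1 h adhesion, overnight exposure; Measured by: fluorescence 485/525 nm; Read-out: fibronectin deposition inhibition.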
An asterisk follows results filed as active; u = inconclusive; x = not tested or not shown; [ ] = remark or other dose.

SMILES	rRNA inh HTS	HIV Env fusion	miR-122 sensor	Vif inh	S100A4 MyoIIA	FN deposition inh
CCCCNC(=S)NNC(=O)c1csc(C)c1C	x	11	x	-6	x	1
Cc1noc(C)c1NC(=O)N(C)C[C@H]1OCCCC[C@@H](C)Oc2ccc(NC(=O)c3ccncc3)cc2C(=O)N([C@H](C)CO)C[C@H]1C	0	15[16.7 µM]	4[16.7 µM]	x	-25	x
CC(C)(C)[C@@H]1CCC(=O)N(CC[C@H](Sc2ccc(Br)cc2)c2ccccc2)CC1	9	67*	x	-8	-19	-14
Fc1ccc(NC(=S)NCc2cccnc2)cc1	8	11	x	-6	2	x
O=S(=O)(c1ccc2c(c1)OCCO2)N1CCC(c2nc3ccc(Cl)cc3[nH]2)CC1	x	55*	1	-9	x	-2
COc1ccc(NS(=O)(=O)c2cc(NC(=O)c3ccc(=O)[nH]n3)ccc2C)cc1	4	10	166*	14	-4	8
COc1cccc(-c2ccc3c(c2)[C@H]2[C@H](CCN2C(=O)C2CCCC2)[C@H](CO)N3)c1	-2	56*[16.7 µM]	x	x	-7	1
O=C(Nc1ccc(Cl)c(Cl)c1)N[C@@H]1CC[C@H](CCn2cc(C3CCCC3)nn2)O[C@H]1CO	-56	x	x	x	6	11
O=C(OCc1cn([C@H]2C[C@H](c3ccc(Cl)cc3)N(Cc3cccs3)C[C@@H]2O)nn1)c1ccccc1	-5.0*	-24	8	-3	-3	-1
Cc1ccc(-n2nc(C)c3c(C)c(CCC(=O)O)c(C)nc32)cc1	-8	-1	x	-1	1	5
CON(C)c1nc(OCCNC(=O)OCc2ccc(Cl)cc2Cl)nc(N(C)C)n1	x	139*	2	3	x	10
O=C(c1ccccn1)N1C[C@H]2[C@@H](c3ccccc31)[C@@H](CO)N2C(=O)Nc1ccccc1F	3	x	7[16.7 µM]	x	-24	-18
O=C(NC(=S)Nc1ccc(N2CCCCC2)c(Cl)c1)c1ccc2c(c1)OCCO2	x	70*	3	x	x	-9
Clc1ccc(CSc2nnc(-c3ccncc3)o2)cc1	x	63*	6	-6	x	x
COc1ccc(N2CCN(C(=O)CSc3nnnn3-c3ccc4c(c3)OCCO4)CC2)cc1	-21*	x	x	-8	4	x
COc1cc(OC)c(C(=O)C=Cc2ccc(OC)c(OC)c2)c(OC)c1	-11*	-23	3	2	-1	-8
O=C(C[C@H]1CC[C@@H]2[C@H](COC[C@@H](O)CN2Cc2ccc(C(F)(F)F)cc2)O1)NCCc1ccccc1	-2	x	-7[16.7 µM]	x	4	-12
CO[C@H]1CN(C)C(=O)c2cc(NC(=O)C3CCCCC3)ccc2OC[C@@H](C)N(C)C[C@H]1C	1	x	-4[16.7 µM]	x	-5	x
Cc1ccc(C(=O)CC(=O)c2cc(Cl)ccc2O)cc1	x	-55	3	12	x	-7
